Experimental data from ChEMBL document CHEMBL3259751, “A rational design strategy of the novel topoisomerase II inhibitors for the synthesis of the 4-O-(2-pyrazinecarboxylic)-4'-demethylepipodophyllotoxin with antitumor activity by diminishing the relaxation reaction of topoisomerase II-DNA decatenation” (Bioorg Med Chem, 2014).
Activity calls are given as the source filed them. No cut-off for these calls is given here.

tested on: HepG2; experiment: Cytotoxicity against human HepG2 cells after 48 hrs by MTT assay; assay type: functional, cell-based; settings: not given
Summary of the method: (§1)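 Cells seeded at 3500–13,000 per well. A549, HeLa and HepG2 were grown in DMEM and BGC-823 in RPMI 1640, each with 10% CS plus penicillin/streptomycin, at 37 °C and 5% CO₂. Drug exposure lasted 2 days, followed by MTT readout at A₄₉₂, with untreated controls at 0.6–0.8. IC50 was the concentration cutting absorbance by 50%, interpolated by sigmoidal nonlinear regression. Run in triplicate.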

Row | Compound | Activity
1 | COc1cc([C@@H]2c3cc4c(cc3[C@@H](O)[C@H]3COC(=O)[C@H]23)OCO4)cc(OC)c1O [4'-DEMETHYLEPIPODOPHYLLOTOXIN] | Dose-dependent effect

same assay, conditions: HepG2, 48 h

Row | Compound | IC50 [µM]
2 | COc1cc([C@@H]2c3cc4c(cc3[C@@H](OC(=O)c3cnccn3)[C@H]3COC(=O)[C@H]23)OCO4)cc(OC)c1O | 1.21
3 | COc1cc([C@@H]2c3cc4c(cc3[C@@H](O)[C@H]3COC(=O)[C@H]23)OCO4)cc(OC)c1O [4'-DEMETHYLEPIPODOPHYLLOTOXIN] | 18.7

tested on: HeLa; experiment: Cytotoxicity against human HeLa cells after 48 hrs by MTT assay; assay type: functional, cell-based; settings: not given; summary of the method: as §1

Row | Compound | IC50 [µM] | Activity
4 | COc1cc([C@@H]2c3cc4c(cc3[C@@H](OC(=O)c3cnccn3)[C@H]3COC(=O)[C@H]23)OCO4)cc(OC)c1O | 0.6 | 
5 | COc1cc([C@@H]2c3cc4c(cc3[C@@H](O)[C@H]3COC(=O)[C@H]23)OCO4)cc(OC)c1O [4'-DEMETHYLEPIPODOPHYLLOTOXIN] | 16 | Dose-dependent effect

tested on: A549; experiment: Selectivity ratio of etoposide IC50 to compound IC50 for human A549 cells after 48 hrs by MTT assay; assay type: functional; settings: not given

Row | Compound | Ratio IC50
6 | COc1cc([C@@H]2c3cc4c(cc3[C@@H](OC(=O)c3cnccn3)[C@H]3COC(=O)[C@H]23)OCO4)cc(OC)c1O | 16

tested on: HeLa; experiment: Cell cycle arrest in human HeLa cells after 24 hrs by propidium iodide staining-based flow cytometry; assay type: functional; settings: not given

Row | Compound | Activity
7 | COc1cc([C@@H]2c3cc4c(cc3[C@@H](OC(=O)c3cnccn3)[C@H]3COC(=O)[C@H]23)OCO4)cc(OC)c1O | Dose-dependent effect

tested on: not listed separately; experiment: Octanol-water partition coefficient, log P of the compound; assay type: physicochemical; settings: not given
Summary of the method: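 Partitioning between 1-octanol and water. The compound concentration was measured in each phase, and logP was calculated as the log of the 1-octanol concentration over the water concentration. The water concentration was corrected by an index-error factor, Y = 2.555.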

Row | Compound | logP
8 | COc1cc([C@@H]2c3cc4c(cc3[C@@H](OC(=O)c3cnccn3)[C@H]3COC(=O)[C@H]23)OCO4)cc(OC)c1O | 0.33
9 | COc1cc([C@@H]2c3cc4c(cc3[C@@H](O)[C@H]3COC(=O)[C@H]23)OCO4)cc(OC)c1O [4'-DEMETHYLEPIPODOPHYLLOTOXIN] | 0.73

tested on: HeLa; experiment: Induction of apoptosis in human HeLa cells assessed as late apoptotic cells at 5 uM after 48 hrs by Annexin V/propidium iodide staining-based flow cytometry (reference value: 2.3 %); assay type: functional; settings: not given

Row | Compound | Activity [%]
10 | COc1cc([C@@H]2c3cc4c(cc3[C@@H](OC(=O)c3cnccn3)[C@H]3COC(=O)[C@H]23)OCO4)cc(OC)c1O | 30.1

tested on: HeLa; experiment: Induction of apoptosis in human HeLa cells assessed as late apoptotic cells at 10 uM after 48 hrs by Annexin V/propidium iodide staining-based flow cytometry (reference value: 2.3 %); assay type: functional; settings: not given

Row | Compound | Activity [%]
11 | COc1cc([C@@H]2c3cc4c(cc3[C@@H](OC(=O)c3cnccn3)[C@H]3COC(=O)[C@H]23)OCO4)cc(OC)c1O | 45.5

tested on: HepG2; experiment: Selectivity ratio of etoposide IC50 to compound IC50 for human HepG2 cells after 48 hrs by MTT assay; assay type: functional; settings: not given

Row | Compound | Ratio IC50
12 | COc1cc([C@@H]2c3cc4c(cc3[C@@H](OC(=O)c3cnccn3)[C@H]3COC(=O)[C@H]23)OCO4)cc(OC)c1O | 12

tested on: HeLa; experiment: Selectivity ratio of etoposide IC50 to compound IC50 for human HeLa cells after 48 hrs by MTT assay; assay type: functional; settings: not given

Row | Compound | Ratio IC50
13 | COc1cc([C@@H]2c3cc4c(cc3[C@@H](OC(=O)c3cnccn3)[C@H]3COC(=O)[C@H]23)OCO4)cc(OC)c1O | 66

tested on: HeLa; experiment: Induction of apoptosis in human HeLa cells assessed as late apoptotic cells at 1 uM after 48 hrs by Annexin V/propidium iodide staining-based flow cytometry (reference value: 2.3 %); assay type: functional; settings: not given

Row | Compound | Activity [%]
14 | COc1cc([C@@H]2c3cc4c(cc3[C@@H](OC(=O)c3cnccn3)[C@H]3COC(=O)[C@H]23)OCO4)cc(OC)c1O | 7.2

tested on: HeLa; experiment: Induction of apoptosis in human HeLa cells assessed as early apoptotic cells at 1 uM after 48 hrs by Annexin V/propidium iodide staining-based flow cytometry (reference value: 2.7 %); assay type: functional; settings: not given

Row | Compound | Activity [%]
15 | COc1cc([C@@H]2c3cc4c(cc3[C@@H](OC(=O)c3cnccn3)[C@H]3COC(=O)[C@H]23)OCO4)cc(OC)c1O | 4.2

tested on: HeLa; experiment: Cell cycle arrest in human HeLa cells assessed as accumulation at G0/G1 phase at 0.5 uM after 24 hrs by propidium iodide staining-based flow cytometry (reference value: 37.26 %); assay type: functional; settings: not given

Row | Compound | Activity [%]
16 | COc1cc([C@@H]2c3cc4c(cc3[C@@H](OC(=O)c3cnccn3)[C@H]3COC(=O)[C@H]23)OCO4)cc(OC)c1O | 39.65

tested on: HeLa; experiment: Cell cycle arrest in human HeLa cells assessed as accumulation at G0/G1 phase at 5 uM after 24 hrs by propidium iodide staining-based flow cytometry (reference value: 37.26 %); assay type: functional; settings: not given

Row | Compound | Activity [%]
17 | COc1cc([C@@H]2c3cc4c(cc3[C@@H](OC(=O)c3cnccn3)[C@H]3COC(=O)[C@H]23)OCO4)cc(OC)c1O | 4.01

molecular target: DNA topoisomerase 2-alpha (Homo sapiens) (UniProt P11388); experiment: Inhibition of human DNA topoisomerase-2 using kDNA as substrate assessed as inhibition of DNA relaxation at 1 to 10 uM after 60 mins by agarose gel electrophoresis; settings: not given
Sequence (P11388 whole entry): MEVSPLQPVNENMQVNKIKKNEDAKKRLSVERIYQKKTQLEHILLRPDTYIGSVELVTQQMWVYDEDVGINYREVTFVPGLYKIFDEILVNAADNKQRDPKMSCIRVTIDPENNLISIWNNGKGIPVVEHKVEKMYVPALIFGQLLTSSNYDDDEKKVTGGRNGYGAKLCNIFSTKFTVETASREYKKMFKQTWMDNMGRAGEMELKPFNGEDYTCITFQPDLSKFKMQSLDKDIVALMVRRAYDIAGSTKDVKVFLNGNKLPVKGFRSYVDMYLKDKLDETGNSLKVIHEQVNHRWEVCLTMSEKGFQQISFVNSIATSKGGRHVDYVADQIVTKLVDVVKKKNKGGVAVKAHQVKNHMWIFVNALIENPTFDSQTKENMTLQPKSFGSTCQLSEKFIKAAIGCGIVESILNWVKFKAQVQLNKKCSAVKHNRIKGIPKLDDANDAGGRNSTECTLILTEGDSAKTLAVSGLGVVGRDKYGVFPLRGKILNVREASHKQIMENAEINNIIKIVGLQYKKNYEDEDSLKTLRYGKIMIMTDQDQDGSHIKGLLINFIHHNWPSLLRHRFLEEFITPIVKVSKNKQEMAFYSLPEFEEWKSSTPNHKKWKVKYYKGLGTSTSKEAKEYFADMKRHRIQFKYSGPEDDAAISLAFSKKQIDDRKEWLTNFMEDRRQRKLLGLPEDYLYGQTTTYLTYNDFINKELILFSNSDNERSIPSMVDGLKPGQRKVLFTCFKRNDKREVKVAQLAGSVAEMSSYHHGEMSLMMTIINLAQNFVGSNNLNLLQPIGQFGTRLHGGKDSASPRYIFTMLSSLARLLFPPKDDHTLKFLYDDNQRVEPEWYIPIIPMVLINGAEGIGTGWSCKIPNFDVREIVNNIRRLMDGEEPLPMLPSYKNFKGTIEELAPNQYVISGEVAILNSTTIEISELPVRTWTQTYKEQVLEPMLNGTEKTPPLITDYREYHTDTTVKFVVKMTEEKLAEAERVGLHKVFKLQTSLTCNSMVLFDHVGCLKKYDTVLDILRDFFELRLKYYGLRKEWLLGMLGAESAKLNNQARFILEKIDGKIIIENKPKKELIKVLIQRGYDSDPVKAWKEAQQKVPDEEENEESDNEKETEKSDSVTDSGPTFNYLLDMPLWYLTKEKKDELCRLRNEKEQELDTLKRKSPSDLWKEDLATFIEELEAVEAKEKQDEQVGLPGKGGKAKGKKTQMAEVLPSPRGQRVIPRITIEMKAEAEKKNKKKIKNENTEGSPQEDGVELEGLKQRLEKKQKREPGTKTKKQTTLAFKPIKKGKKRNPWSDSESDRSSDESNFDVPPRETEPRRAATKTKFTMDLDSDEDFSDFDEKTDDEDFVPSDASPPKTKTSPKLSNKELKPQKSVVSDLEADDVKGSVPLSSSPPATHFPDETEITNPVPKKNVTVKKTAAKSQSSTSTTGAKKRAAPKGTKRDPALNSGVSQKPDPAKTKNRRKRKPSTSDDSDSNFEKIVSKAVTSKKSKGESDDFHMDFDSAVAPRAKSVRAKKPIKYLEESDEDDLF

Row | Compound | inhibition
18 | COc1cc([C@@H]2c3cc4c(cc3[C@@H](OC(=O)c3cnccn3)[C@H]3COC(=O)[C@H]23)OCO4)cc(OC)c1O | Active

tested on: BGC-823; experiment: Selectivity ratio of etoposide IC50 to compound IC50 for human BGC823 cells after 48 hrs by MTT assay; assay type: functional; settings: not given

Row | Compound | Ratio IC50
19 | COc1cc([C@@H]2c3cc4c(cc3[C@@H](OC(=O)c3cnccn3)[C@H]3COC(=O)[C@H]23)OCO4)cc(OC)c1O | 6

tested on: not listed separately; experiment: Cytotoxicity against human HL-7702 cells after 48 hrs by MTT assay relative to etoposide; assay type: functional, L02; settings: not given

Row | Compound | Activity [%]
20 | COc1cc([C@@H]2c3cc4c(cc3[C@@H](OC(=O)c3cnccn3)[C@H]3COC(=O)[C@H]23)OCO4)cc(OC)c1O | 114

tested on: HeLa; experiment: Induction of apoptosis in human HeLa cells after 48 hrs by Annexin V/propidium iodide staining-based flow cytometry; assay type: functional, cell-based; settings: not given

Row | Compound | Activity
21 | COc1cc([C@@H]2c3cc4c(cc3[C@@H](OC(=O)c3cnccn3)[C@H]3COC(=O)[C@H]23)OCO4)cc(OC)c1O | Dose-dependent effect

tested on: A549; experiment: Cytotoxicity against human A549 cells after 48 hrs by MTT assay; assay type: functional, cell-based; settings: not given; summary of the method: as §1

Row | Compound | Activity
22 | COc1cc([C@@H]2c3cc4c(cc3[C@@H](O)[C@H]3COC(=O)[C@H]23)OCO4)cc(OC)c1O [4'-DEMETHYLEPIPODOPHYLLOTOXIN] | Dose-dependent effect

same assay, conditions: A549, 48 h

Row | Compound | IC50 [µM]
23 | COc1cc([C@@H]2c3cc4c(cc3[C@@H](OC(=O)c3cnccn3)[C@H]3COC(=O)[C@H]23)OCO4)cc(OC)c1O | 3.83
24 | COc1cc([C@@H]2c3cc4c(cc3[C@@H](O)[C@H]3COC(=O)[C@H]23)OCO4)cc(OC)c1O [4'-DEMETHYLEPIPODOPHYLLOTOXIN] | 52.1

tested on: HeLa; experiment: Cell cycle arrest in human HeLa cells assessed as accumulation at G0/G1 phase at 1 uM after 24 hrs by propidium iodide staining-based flow cytometry (reference value: 37.26 %); assay type: functional; settings: not given

Row | Compound | Activity [%]
25 | COc1cc([C@@H]2c3cc4c(cc3[C@@H](OC(=O)c3cnccn3)[C@H]3COC(=O)[C@H]23)OCO4)cc(OC)c1O | 5.49

tested on: HeLa; experiment: Cell cycle arrest in human HeLa cells assessed as accumulation at G2/M phase at 1 uM after 24 hrs by propidium iodide staining-based flow cytometry (reference value: 5.29 %); assay type: functional; settings: not given

Row | Compound | Activity [%]
26 | COc1cc([C@@H]2c3cc4c(cc3[C@@H](OC(=O)c3cnccn3)[C@H]3COC(=O)[C@H]23)OCO4)cc(OC)c1O | 60.96

tested on: not listed separately; experiment: Cytotoxicity against human HL-7702 cells after 48 hrs by MTT assay; assay type: cell-based, L02; settings: Homo sapiens, L02, 48 h

Row | Compound | IC50 [µM]
27 | COc1cc([C@@H]2c3cc4c(cc3[C@@H](OC(=O)c3cnccn3)[C@H]3COC(=O)[C@H]23)OCO4)cc(OC)c1O | 52.4
28 | COc1cc([C@@H]2c3cc4c(cc3[C@@H](O)[C@H]3COC(=O)[C@H]23)OCO4)cc(OC)c1O [4'-DEMETHYLEPIPODOPHYLLOTOXIN] | 13

same assay, conditions: human, l02, 48 h

Row | Compound | Activity
29 | COc1cc([C@@H]2c3cc4c(cc3[C@@H](OC(=O)c3cnccn3)[C@H]3COC(=O)[C@H]23)OCO4)cc(OC)c1O | Dose-dependent effect
30 | COc1cc([C@@H]2c3cc4c(cc3[C@@H](O)[C@H]3COC(=O)[C@H]23)OCO4)cc(OC)c1O [4'-DEMETHYLEPIPODOPHYLLOTOXIN] | Dose-dependent effect

tested on: HeLa; experiment: Induction of apoptosis in human HeLa cells assessed as early apoptotic cells at 10 uM after 48 hrs by Annexin V/propidium iodide staining-based flow cytometry (reference value: 2.7 %); assay type: functional; settings: not given

Row | Compound | Activity [%]
31 | COc1cc([C@@H]2c3cc4c(cc3[C@@H](OC(=O)c3cnccn3)[C@H]3COC(=O)[C@H]23)OCO4)cc(OC)c1O | 10.8

tested on: HeLa; experiment: Cell cycle arrest in human HeLa cells assessed as accumulation at G2/M phase at 5 uM after 24 hrs by propidium iodide staining-based flow cytometry (reference value: 5.29 %); assay type: functional; settings: not given

Row | Compound | Activity [%]
32 | COc1cc([C@@H]2c3cc4c(cc3[C@@H](OC(=O)c3cnccn3)[C@H]3COC(=O)[C@H]23)OCO4)cc(OC)c1O | 66.85

tested on: HeLa; experiment: Induction of apoptosis in human HeLa cells assessed as early apoptotic cells at 5 uM after 48 hrs by Annexin V/propidium iodide staining-based flow cytometry (reference value: 2.7 %); assay type: functional; settings: not given

Row | Compound | Activity [%]
33 | COc1cc([C@@H]2c3cc4c(cc3[C@@H](OC(=O)c3cnccn3)[C@H]3COC(=O)[C@H]23)OCO4)cc(OC)c1O | 10.3

tested on: HeLa; experiment: Cell cycle arrest in human HeLa cells assessed as accumulation at G2/M phase at 0.5 uM after 24 hrs by propidium iodide staining-based flow cytometry (reference value: 5.29 %); assay type: functional; settings: not given

Row | Compound | Activity [%]
34 | COc1cc([C@@H]2c3cc4c(cc3[C@@H](OC(=O)c3cnccn3)[C@H]3COC(=O)[C@H]23)OCO4)cc(OC)c1O | 19.88

tested on: not listed separately; experiment: (§2) Cytotoxicity against human BGC823 cells after 48 hrs by MTT assay; assay type: functional, cell-based; settings: BGC-823, 48 h; summary of the method: as §1

Row | Compound | IC50 [µM]
35 | COc1cc([C@@H]2c3cc4c(cc3[C@@H](OC(=O)c3cnccn3)[C@H]3COC(=O)[C@H]23)OCO4)cc(OC)c1O | 4.15
36 | COc1cc([C@@H]2c3cc4c(cc3[C@@H](O)[C@H]3COC(=O)[C@H]23)OCO4)cc(OC)c1O [4'-DEMETHYLEPIPODOPHYLLOTOXIN] | 21.3

tested on: BGC-823; experiment: as §2; assay type: functional, cell-based; settings: not given; summary of the method: as §1

Row | Compound | Activity
37 | COc1cc([C@@H]2c3cc4c(cc3[C@@H](O)[C@H]3COC(=O)[C@H]23)OCO4)cc(OC)c1O [4'-DEMETHYLEPIPODOPHYLLOTOXIN] | Dose-dependent effect
